ChEMBL document CHEMBL1124262, “Cardiotonic agents. Synthesis and inotropic activity of a series of isoquinolin-3-ol derivatives” (J Med Chem, 1988)

Key:
[1] = test system: Canis familiaris; experiment: Percent change in mean arterial blood pressure (MAP) in anesthetized open chest dogs iv administration at 0.8750 mg/kg; type: functional, Canis lupus familiaris; conditions: dose 0.875 mg/kg
In short: (§1)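 Anesthetized open-chest dogs, one drug per animal. Compound is in DMF diluted to 10% in saline, or given as the HCl salt in saline. It is infused into the femoral vein by pump at 0.58-2.2 mL/min in 3-4 stepwise cumulative doses, each over 5 min after the prior peak. Readings are CF by right-ventricle strain gauge, dP/dtmax by Millar LV catheter, HR by cardiotachometer and MAP from femoral artery, as % change from predrug control.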

[2] = test system: Canis familiaris; experiment: Change in left ventricular pressure of anaesthetized, open chest dogs following 0.875 mg/kg i.v. administration.; type: functional, Canis lupus familiaris, Heart left ventricle; conditions: route intravenous; in short: as §1
[3] = test system: Canis familiaris; experiment: Change in heart contractile force of anaesthetized, open chest dogs following 0.875 mg/kg i.v. administration.; type: functional, Canis lupus familiaris; conditions: route intravenous; in short: as §1
[4] = test system: Canis familiaris; experiment: 50% increase in contractile force in one to three anesthetized dogs administered intravenously; type: functional; conditions: Canis lupus familiaris, iv
In short: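 Anesthetized dogs (one to three). Compound is infused iv in three to four stepwise increasing doses, each over 5 min once the previous effect has peaked. Contractile force is recorded with a Walton Brodie strain gauge on the right ventricle. The dose (μg/kg) giving a 50% rise over control CF is read from the dose-response curve, graphically (n < 3) or by linear regression (n ≥ 3).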

[5] = test system: Canis familiaris; experiment: Change in heart rate of anaesthetized, open chest dogs following 0.875 mg/kg i.v. administration.; type: functional, Canis lupus familiaris; conditions: route intravenous; in short: as §1
[6] = target: Phosphodiesterase 3 (Homo sapiens, UniProt Q14432+Q13370); experiment: Inhibition of phosphodiesterase fraction III in anesthetized open chest dogs; type: functional, Canis lupus familiaris; conditions: target entry is the homologue from another species
In short: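 Enzyme is dog heart PDE-III, the third DEAE-cellulose fraction eluted at 800 mM sodium acetate. Compounds are tested at 0.01–1000 μM with 0.25 μM cAMP containing [³H]cAMP, in 0.05 M Tris-HCl pH 7.4 with 5 mM MgCl2. The reaction is stopped by heat, then snake venom converts product to adenosine. [³H]adenosine is counted by scintillation after Dowex separation. IC50 comes from ≥2 determinations, each in duplicate.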

[7] = test system: Canis familiaris; experiment: Percent change in left ventricular pressure (dP/dtmax) in anesthetized dog after iv administration at 1.875 mg/kg; type: functional, Canis lupus familiaris, Heart left ventricle; in short: as §1
[8] = test system: Canis familiaris; experiment: Percent change in mean arterial blood pressure (MAP) in anesthetized open chest dogs iv administration at 1.875 mg/kg; type: functional, Canis lupus familiaris; in short: as §1
[9] = test system: Canis familiaris; experiment: Percent change in heart rate (HR) in anesthetized open chest dogs after a iv dose of 1.875 mg/kg; type: functional, Canis lupus familiaris; in short: as §1
[10] = test system: Canis familiaris; experiment: Percent increase in contractile force (CF) in anesthetized open-chest dogs iv administration of 1.875 mg/kg; type: functional, Canis lupus familiaris
In short: (§2)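 Anesthetized open-chest dogs. After a right thoracotomy, contractile force was recorded by a Walton Brodie strain gauge sutured to the right ventricle at 100 g baseline tension. Compound was given iv by infusion pump into a femoral vein, one drug per animal, in three to four stepwise increasing doses. Each dose ran over 5 min, starting once the previous dose's effect peaked. Values are % increase over predrug control vs cumulative mg/kg dose.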

[11] = test system: Canis familiaris; experiment: Percent increase in contractile force (CF) in anesthetized open-chest dogs iv administration of 0.050 mg/kg; type: functional, Canis lupus familiaris; conditions: dose 0.05 mg/kg; in short: as §1
[12] = test system: Canis familiaris; experiment: Percent change in left ventricular pressure (dP/dtmax) in anesthetized dog after iv administration at 0.05 mg/kg; type: functional, Canis lupus familiaris, Heart left ventricle; in short: as §1
[13] = test system: Canis familiaris; experiment: Percent change in mean arterial blood pressure (MAP) in anesthetized open chest dogs iv administration at 0.050 mg/kg; type: functional, Canis lupus familiaris; conditions: dose 0.05 mg/kg; in short: as §1
[14] = test system: Canis familiaris; experiment: Percent change in heart rate (HR) in anesthetized open chest dogs after a iv dose of 0.05 mg/kg; type: functional, Canis lupus familiaris; in short: as §1
[15] = test system: Canis familiaris; experiment: Percent change in mean arterial blood pressure (MAP) in anesthetized open chest dogs iv administration at 0.875 mg/kg; type: functional, Canis lupus familiaris; in short: as §1
[16] = test system: Canis familiaris; experiment: Percent increase in contractile force (CF) in anesthetized open-chest dogs iv administration of 0.375 mg/kg; type: functional, Canis lupus familiaris; in short: as §2
[17] = test system: Canis familiaris; experiment: Percent change in left ventricular pressure (dP/dtmax) in anesthetized dog after iv administration at 0.375 mg/kg; type: functional, Canis lupus familiaris, Heart left ventricle; in short: as §1
[18] = test system: Canis familiaris; experiment: Percent change in heart rate (HR) in anesthetized open chest dogs after a iv dose of 0.375 mg/kg; type: functional, Canis lupus familiaris; in short: as §1
[19] = test system: Canis familiaris; experiment: Percent change in mean arterial blood pressure (MAP) in anesthetized open chest dogs iv administration at 0.3750 mg/kg; type: functional, Canis lupus familiaris; conditions: dose 0.375 mg/kg; in short: as §1

Row | SMILES | Change [1] | Increase [2] | Increase [3] | Change [5] | Increase [7] | Change [8] | Change [9] | Increase [10] | also measured
1 | Br.COc1cc2c(C)nc(O)c(Br)c2cc1OC | -40% | 25% | 128% | 26% | – | – | – | – | ED50 [4]: 0.185 mg/kg; IC50 [6]: 10 µM
2 | COc1cc2c(C)nc(O)c(Cl)c2cc1OC | 1% | 88% | 89% | 29% | – | – | – | – | ED50 [4]: 0.12 mg/kg; IC50 [6]: 62 µM
3 | CCCCOc1cc2c(C)nc(O)cc2cc1OC | -18% | 58% | 182% | 26% | – | – | – | – | ED50 [4]: 0.13 mg/kg; IC50 [6]: 37 µM
4 | COc1cc2c(C)nc(O)c(CCC(=O)N(C)C)c2cc1OC | – | – | – | – | -5% | -14% | -2% | 16% | –
5 | COc1ccc2c(C)nc(O)cc2c1OC | – | – | 28% | – | 13% | 1% | 3% | – | –
6 | CCc1nc(O)c(CCC(=O)OC)c2cc(OC)c(OC)cc12 | -3% | 33% | 47% | 10% | – | – | – | – | –
7 | CCCc1nc(O)c(CCC(=O)OC)c2cc(OC)c(OC)cc12 | – | – | – | 2% | 19% | -4% | – | 17% | –
8 | COc1cc2c(C)nc(O)c(C(C)C)c2cc1OC | – | – | – | – | – | – | – | – | Increase [11]: 76%; Increase [12]: 54%; Change [13]: -5%; ED50 [4]: 0.025 mg/kg; IC50 [6]: 7 µM; Change [14]: 6%
9 | COc1cc2c(C)nc(O)c(CCC(N)=O)c2cc1OC | – | – | – | – | 29% | -9% | 11% | 49% | –
10 | CCOc1cc2c(C)nc(O)c(CC)c2cc1OC | -46% | 6% | 118% | 26% | – | – | – | – | ED50 [4]: 0.02 mg/kg; IC50 [6]: 2 µM
11 | COc1cc2cc(O)nc(C)c2c(OC)c1OC | – | 45% | 76% | 13% | – | – | – | – | Change [15]: -2%
12 | CCOc1cc2c(C)nc(O)cc2cc1OC | – | 88% | 197% | 22% | – | – | – | – | Change [15]: -10%
13 | COC(=O)Cc1c(O)nc(C)c2cc(OC)c(OC)cc12 | -1% | 28% | 42% | 6% | – | – | – | – | –
14 | CCOC(=O)CCc1c(O)nc(C)c2cc(OC)c(OC)cc12 | -4% | 20% | 60% | 8% | – | – | – | – | –
15 | COc1cc2c(C)nc(O)c(CC(C)C)c2cc1OC | – | – | – | – | 25% | -6% | 10% | 39% | –
16 | COC(=O)Oc1cc2cc(OC)c(OC)cc2c(C)n1 | – | – | – | – | – | – | – | – | Increase [16]: 119%; Increase [17]: 66%; Change [18]: 19%; Change [19]: -8%
17 | COC(=O)CCc1c(O)ncc2cc(OC)c(OC)cc12 | -4% | 24% | 53% | 7% | – | – | – | – | –

Row | SMILES | Change [1] | Increase [2] | Increase [3] | Change [5] | Increase [7] | Change [8] | Change [9] | Increase [10] | also measured
18 | COc1ccc2cc(O)nc(C)c2c1OC | – | 51% | 62% | 10% | – | – | – | – | Change [15]: -6%
19 | COc1ccc2cc(O)nc(C)c2c1 | -18% | 87% | 114% | 19% | – | – | – | – | –
20 | COC(=O)c1c(O)nc(C)c2cc(OC)c(OC)cc12 | – | – | – | – | 19% | -3% | 6% | 39% | –
21 | Cc1nc(O)c(Cl)c2cc3c(cc12)OCO3 | – | – | – | – | 51% | -22% | 28% | 88% | –
22 | COC(=O)CCc1c(O)ncc2cc3c(cc12)OCO3 | – | – | – | – | 28% | 0% | 6% | 26% | –
23 | CNC(=O)CCc1c(O)nc(C)c2cc(OC)c(OC)cc12 | – | 40% | – | – | – | -5% | 7% | 62% | –
24 | CCOc1cc2cnc(O)cc2cc1OC | – | – | – | – | 32% | 0% | 7% | 34% | –
25 | CNC(=O)c1c(O)nc(C)c2cc(OC)c(OC)cc12 | – | – | – | – | 17% | 4% | 0% | 2% | –
26 | CCOc1cc2cc(O)nc(C)c2cc1OCC | -11% | 42% | 84% | 15% | – | – | – | – | –
27 | COC(=O)CCc1c(O)nc(C)c2cc3c(cc12)OCO3 | -21% | 118% | 131% | 38% | – | – | – | – | –
28 | COc1cc2c(C)nc(O)c(CCC(=O)OC(C)C)c2cc1OC | – | – | – | – | 15% | -6% | 3% | 22% | –
29 | COC(=O)CCc1c(O)nc(C)c2c(OC)c(OC)c(OC)cc12 | -4% | 20% | 22% | 8% | – | – | – | – | –
30 | COc1cc2c(C)nc(O)c(CCC(=O)O)c2cc1OC | – | – | – | – | 42% | -3% | 5% | 75% | –
31 | COc1cc2c(C)nc(O)c(C3CCCC3)c2cc1OC | – | – | – | – | 22% | 3% | 5% | 46% | ED50 [4]: 1.88 mg/kg; IC50 [6]: 128 µM
32 | COC(=O)CCc1c(O)nc(C(C)C)c2cc(OC)c(OC)cc12 | – | – | – | – | 17% | 3% | 7% | 15% | –
33 | COc1ccc2[nH]c(=O)nc(C)c2c1OC [BEMARINONE] | – | – | – | – | – | – | – | – | Increase [16]: 71%; Increase [17]: 30%; Change [18]: 11%; Change [19]: -6%
